Assay results gathered from unrelated publications.
Each line is one published result; the experiments were not run side by side.
Target: Serine/threonine-protein kinase 32B (STK32B, Homo sapiens, UniProt Q9NY57)

SMILES | effect on | method | concentration | remaining binding [%]
CCC(=O)N[C@H]1CC[C@@H](C(=O)N(C)c2ccc(-c3nc4ccccc4o3)cc2)C1 | cell-free assay | competition with immobilised ligand | 1 µM | 98
CN(CCCC(F)(F)F)c1nccc(-c2cnn3ncccc23)n1 | binding | – | 1 µM | 87
FC(F)(F)Oc1cccc(-c2cnc3ccc(-c4ccncc4)nn23)c1 | binding | competition with immobilised ligand | 5 µM | 97
O=C(c1ccc(Nc2ncc(Cl)c(-c3ccc(Cl)s3)n2)cc1)N1CCC(N2CCCC2)CC1 | binding | competition with immobilised ligand | 1 µM | 100
Cc1c(NC(=O)c2cc(C(N)=O)nc3cc(F)ccc23)c(C(F)(F)F)nn1Cc1ccc(C#N)cc1 | cell-free assay | competition with immobilised ligand | 1 µM | 100
CNC(=O)[C@@H]1CC[C@@H](n2c(-c3ccc4cnccc4c3)nc3ccc(C(=O)NCc4cccc(C(N)=O)c4)cc32)C1 | binding | competition with immobilised ligand | 1 µM | 100
N[C@@H]1CCN(c2nccc(-c3cnn4ncccc34)n2)C1 | binding | – | 1 µM | 96
O=C(c1ccc(Nc2ncc(Cl)c(-c3cc4ccccc4s3)n2)cc1)N1CCC(N2CCCC2)CC1 | binding | competition with immobilised ligand | 1 µM | 100
C[C@H](c1cccc(C#N)c1)n1cc(Cl)cc(C(N)=O)c1=N | cell-free assay | competition with immobilised ligand | 1 µM | 100
CN(C)c1nccc(-c2cnn3ncccc23)n1 | binding | – | 1 µM | 100
COc1cnc(Nc2cccc(S(N)(=O)=O)c2)nc1N1CCN(c2ccccc2)CC1 | binding | competition with immobilised ligand | 1 µM | 100
CC1CCCN1c1nccc(-c2cnn3ncccc23)n1 (centres unmarked) | binding | – | 1 µM | 100
CO[C@@H](C)c1c(Nc2ccc([C@H](N(C)C(=O)C3CCS(=O)(=O)CC3)C(F)(F)F)cc2)cnc2cc(Cl)nn12 | cell-free assay | competition with immobilised ligand | 1 µM | 89
O=C(NCC1CCOCC1)c1n[nH]cc1NC(=O)c1c(F)cccc1F | binding | competition with immobilised ligand | 1 µM | 77
COc1ncc2cc3ccccc3nc2c1C#N | cell-free assay | competition with immobilised ligand | 5 µM | 84
O=C(NCCCN1CCOCC1)c1ccc(Nc2ncc(Cl)c(-c3ccc(Cl)s3)n2)cc1 | binding | competition with immobilised ligand | 1 µM | 100
Cc1cnn2ncc(-c3ccnc(N(C)C)n3)c2c1 | binding | – | 1 µM | 100
CS(=O)(=O)N1CCCC(NC(=O)[C@H](CCC2CCCCC2)NC(=O)c2ccc(CNC(=O)c3cnc4ccccn34)cc2)C1 (some centres unmarked) | cell-free assay | competition with immobilised ligand | 0.1 µM | 93
C[C@@H]1CCN(c2nccc(-c3cnn4ncccc34)n2)C1 | binding | – | 1 µM | 89
CC1=C(C#N)[C@@H](c2ccc3[nH]nc(C)c3c2)C(C#N)=C(c2ccc(Cl)cc2)N1 | cell-free assay | competition with immobilised ligand | 1 µM | 100
